The source of these data is ChEMBL document CHEMBL1151445, “Molecular epidemiology and mechanisms of carbapenem resistance in Pseudomonas aeruginosa isolates from Spanish hospitals” (2007).

In brackets after ≈: the same amount, converted by molar mass.

In assay [1] the test system is Pseudomonas aeruginosa. The assay can be described thus: Antimicrobial activity against Pseudomonas aeruginosa PAO1 by E-test. Type of assay: functional.
Assay [2] has as its system Pseudomonas aeruginosa. Briefly: Antimicrobial activity against Pseudomonas aeruginosa GY3 producing blaVIM-2 by E-test. Type of assay: functional.
Assay [3] concerns Pseudomonas aeruginosa. The assay can be described thus: Antimicrobial activity against Pseudomonas aeruginosa PAO1 harboring pV2GY3 with blaVIM-2 and aac(6)'-32 by E-test. The class given is functional. The essentials:
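Plasmid DNA from clinical strain GY3 was electroporated into PAO1. Transformants were selected on Luria-Bertani agar with 8 μg imipenem/ml and checked with MBL Etest strips and PCR for the MBL gene. MICs for the transformant were determined by Etest.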

Assay [4] has as its system Pseudomonas aeruginosa. The assay can be described thus: Antimicrobial activity against carbapenem-resistant Pseudomonas aeruginosa clinical isolate assessed as resistant isolates. Type of assay: functional.
For assay [5], the system named is Escherichia coli. Briefly: Antimicrobial activity against Escherichia coli XL1-Blue harboring pGTAAC-32 with cloned aac(6)'-32 by E-test.
The subject of assay [6] is Pseudomonas aeruginosa. The assay can be described thus: Antimicrobial activity against carbapenem-susceptible Pseudomonas aeruginosa clinical isolate assessed as resistant isolates. The class given is functional.
The subject of assay [7] is Escherichia coli. Briefly: Antimicrobial activity against Escherichia coli XL1-Blue by E-test. Type of assay: functional.
Assay [8] concerns Pseudomonas aeruginosa. The assay can be described thus: Antimicrobial activity against carbapenem-resistant Pseudomonas aeruginosa clinical isolate. Type of assay: functional.
In assay [9] the test system is Pseudomonas aeruginosa. The assay can be described thus: Antimicrobial activity against carbapenem-resistant Pseudomonas aeruginosa clinical isolate.

A word on the MIC: it is the smallest concentration in the dilution series that meets the test's criterion for growth inhibition. Low readings indicate inhibition by little substance, high ones a need for much substance. Consider `CO/N=C(\C(=O)N[C@@H]1C(=O)N2C(C(=O)[O-])=C(C[N+]3(C)CCCC3)CS[C@H]12)c1csc(N)n1`, for which the minimum inhibitory concentration (MIC) was determined as 1.5 µg/mL (≈ 3.12 µM) against Pseudomonas aeruginosa [1], 16 µg/mL (≈ 33.3 µM) with Pseudomonas aeruginosa [2] and 16 µg/mL (≈ 33.3 µM) against Pseudomonas aeruginosa [3].

With `NCC[C@H](O)C(=O)N[C@@H]1C[C@H](N)[C@@H](O[C@H]2O[C@H](CN)[C@@H](O)[C@H](O)[C@H]2O)[C@H](O)[C@H]1O[C@H]1O[C@H](CO)[C@@H](O)[C@H](N)[C@H]1O` [AMIKACIN], the MIC came out at 3 µg/mL (≈ 5.12 µM) in the assay with Pseudomonas aeruginosa [1]; 64 µg/mL (≈ 109 µM) against Pseudomonas aeruginosa [2]; 1.5 µg/mL (≈ 2.56 µM) against Escherichia coli [5]; 48 µg/mL (≈ 82 µM) against Pseudomonas aeruginosa [3]; 0.75 µg/mL (≈ 1.28 µM) in the assay with Escherichia coli [7]. The Activity with Pseudomonas aeruginosa [4] amounted to 19%; with Pseudomonas aeruginosa [6], 9%.

Take `C[C@H]1[C@H](NC(=O)/C(=N\OC(C)(C)C(=O)O)c2csc(N)n2)C(=O)N1S(=O)(=O)O` [AZTREONAM]: the MIC in the assay on Pseudomonas aeruginosa [2] and in the assay on Pseudomonas aeruginosa [3] was 2 µg/mL (≈ 4.59 µM) in each case.

As to `CC(C)(O/N=C(\C(=O)N[C@@H]1C(=O)N2C(C(=O)[O-])=C(C[n+]3ccccc3)CS[C@H]12)c1csc(N)n1)C(=O)O` [CEFTAZIDIME], the MIC against Pseudomonas aeruginosa [1] amounted to 1.5 µg/mL (≈ 2.74 µM); with Pseudomonas aeruginosa [2], 16 µg/mL (≈ 29.3 µM); against Pseudomonas aeruginosa [3], 24 µg/mL (≈ 43.9 µM). Further, the Activity is reported as 46% with Pseudomonas aeruginosa [4] and 11% in the assay with Pseudomonas aeruginosa [6].

For the molecule `O=C(O)c1cn(C2CC2)c2cc(N3CCNCC3)c(F)cc2c1=O` [CIPROFLOXACIN], the MIC against Pseudomonas aeruginosa [2] was > 32 µg/mL.

For the molecule `C[C@@H](O)[C@H]1C(=O)N2C(C(=O)O)=C(SCCNC=N)C[C@H]12` [IMIPENEM ANHYDROUS], the MIC is 2 µg/mL (≈ 6.68 µM) in the assay on Pseudomonas aeruginosa [1], > 32 µg/mL against Pseudomonas aeruginosa [2] and > 32 µg/mL against Pseudomonas aeruginosa [3]. Besides, in the assay on Pseudomonas aeruginosa [4], the Activity is given as 95%.

With `C[C@@H](O)[C@H]1C(=O)N2C(C(=O)O)=C(S[C@@H]3CN[C@H](C(=O)N(C)C)C3)[C@H](C)[C@H]12` [MEROPENEM], the MIC against Pseudomonas aeruginosa [1] came to 0.38 µg/mL (≈ 0.991 µM); against Pseudomonas aeruginosa [2], 16 µg/mL (≈ 41.7 µM); in the assay with Pseudomonas aeruginosa [8], 8 µg/mL (≈ 20.9 µM); against Pseudomonas aeruginosa [3] it was 16 µg/mL (≈ 41.7 µM); against Pseudomonas aeruginosa [9] it was 8 µg/mL (≈ 20.9 µM). For the same molecule, the Activity with Pseudomonas aeruginosa [4] is on record as 68%.

As to `CC1COc2c(N3CCN(C)CC3)c(F)cc3c(=O)c(C(=O)O)cn1c23` (stereo not drawn) [OFLOXACIN], the results for the Activity in the assay with Pseudomonas aeruginosa [4] and in the assay with Pseudomonas aeruginosa [6] were 68% and 32%, respectively.

Take `CCN1CCN(C(=O)N[C@@H](C(=O)N[C@@H]2C(=O)N3[C@@H]2SC(C)(C)[C@@H]3C(=O)O)c2ccccc2)C(=O)C1=O` [PIPERACILLIN]: the MIC amounted to 2 µg/mL (≈ 3.86 µM) against Pseudomonas aeruginosa [1], 16 µg/mL (≈ 30.9 µM) against Pseudomonas aeruginosa [2] and 16 µg/mL (≈ 30.9 µM) in the assay on Pseudomonas aeruginosa [3]. In addition, the Activity came to 28% with Pseudomonas aeruginosa [4] and 9% in the assay on Pseudomonas aeruginosa [6].

Take `CC1(C)S[C@@H]2[C@H](NC(=O)[C@H](C(=O)O)c3ccsc3)C(=O)N2[C@H]1C(=O)O` [TICARCILLIN]: the MIC is 12 µg/mL (≈ 31.2 µM) against Pseudomonas aeruginosa [1], > 256 µg/mL in the assay with Pseudomonas aeruginosa [2] and > 256 µg/mL against Pseudomonas aeruginosa [3]. For the same molecule, the Activity is on record as 34% in the assay on Pseudomonas aeruginosa [4] and 11% with Pseudomonas aeruginosa [6].

On to `NC[C@H]1O[C@H](O[C@H]2[C@H](O)[C@@H](O[C@H]3O[C@H](CO)[C@@H](O)[C@H](N)[C@H]3O)[C@H](N)C[C@@H]2N)[C@H](N)C[C@@H]1O` [TOBRAMYCIN], for which the MIC against Pseudomonas aeruginosa [1] was 0.75 µg/mL (≈ 1.6 µM); in the assay with Pseudomonas aeruginosa [2] it was > 256 µg/mL; in the assay with Escherichia coli [5] it was 6 µg/mL (≈ 12.8 µM); in the assay on Pseudomonas aeruginosa [3] it was 64 µg/mL (≈ 137 µM); against Escherichia coli [7], 0.38 µg/mL (≈ 0.813 µM). The Activity in the assay with Pseudomonas aeruginosa [4] is listed as 44%; in the assay with Pseudomonas aeruginosa [6], 9%.

Turning to GENTAMICIN, the MIC in the assay on Pseudomonas aeruginosa [1] came out at 2 µg/mL; in the assay with Pseudomonas aeruginosa [2], 32 µg/mL; against Pseudomonas aeruginosa [3], 16 µg/mL; in the assay on Escherichia coli [7], 0.19 µg/mL. Besides, the Activity in the assay with Pseudomonas aeruginosa [4] amounted to 59%; with Pseudomonas aeruginosa [6], 26%.
